ChEMBL document CHEMBL3425469, “Discovery of imidazo[2,1-b]thiazole HCV NS4B inhibitors exhibiting synergistic effect with other direct-acting antiviral agents” (J Med Chem, 2015)

Legend:
Hepatitis C virus [1] = assay: Antiviral activity against Hepatitis C virus genotype 1b Con 1 infected in human HuH7 cells at 80 nM after 72 hrs by luciferase assay in presence of 6 nM simeprevir; assay type: functional, Hepacivirus hominis, Huh-7
Procedure, shortened: (§1)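 Huh-7 cells stably carrying a GT1b Con1 bicistronic luciferase replicon, seeded at 8000 cells/well. The test compound and the partner DAA are dosed orthogonally at various concentrations, final 0.5% DMSO, then incubated 72 h at 37°C. Bright-Glo luciferase read-out gives replicon inhibition as % of untreated control. Cytotoxicity is checked in parallel by CellTiter-Fluor. CI and DRI are derived by the Chou–Talalay median-effect method.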

Hepatitis C virus [2] = assay: Antiviral activity against Hepatitis C virus genotype 1b harboring H3R NS4B mutation transfected in human HuH7 cells after 72 hrs by luciferase assay; assay type: functional, cell-based, Hepacivirus hominis; conditions: Huh-7, 72 h
Procedure, shortened: (§2)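 Huh-7 cells were transiently electroporated with genotype 1b replicon RNA carrying the specified mutation and plated at 10000 cells/well. Compounds were added at 0.5% DMSO final for 72 h at 37°C. Read-out was Bright-Glo luciferase. EC50 is the mean of two independent runs within 2-fold of each other. A reference drug EC50 was measured alongside each mutant replicon to validate it.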

Hepatitis C virus [3] = assay: Antiviral activity against Hepatitis C virus genotype 1b Con 1 infected in human HuH7 cells at 20 nM after 72 hrs by luciferase assay in presence of 15 uM clemizole; assay type: functional, Hepacivirus hominis, Huh-7; procedure, shortened: as §1
Hepatitis C virus [4] = assay: Antiviral activity against Hepatitis C virus genotype 1b Con 1 infected in human HuH7 cells at 20 nM after 72 hrs by luciferase assay in presence of 60 nM sofobuvir; assay type: functional, Hepacivirus hominis, Huh-7; procedure, shortened: as §1
Hepatitis C virus [5] = assay: Antiviral activity against Hepatitis C virus genotype 1b Con 1 infected in human HuH7 cells at 5 nM after 72 hrs by luciferase assay in presence of 0.04 nM daclatasvir; assay type: functional, Hepacivirus hominis, Huh-7; procedure, shortened: as §1
Hepatitis C virus [6] = assay: Antiviral activity against Hepatitis C virus genotype 1b harboring V105M mutation transfected in human HuH7 cells after 72 hrs by luciferase assay; assay type: functional, cell-based, Hepacivirus hominis; conditions: Huh-7, 72 h; procedure, shortened: as §2
Hepatitis C virus [7] = assay: Antiviral activity against Hepatitis C virus genotype 1b Con 1 infected in human HuH7 cells at 20 nM after 72 hrs by luciferase assay in presence of 7.5 uM clemizole; assay type: functional, Hepacivirus hominis, Huh-7; procedure, shortened: as §1
Hepatitis C virus [8] = assay: Antiviral activity against Hepatitis C virus genotype 1b Con 1 infected in human HuH7 cells at 20 nM after 72 hrs by luciferase assay in presence of 17.5 uM clemizole; assay type: functional, Hepacivirus hominis, Huh-7; procedure, shortened: as §1
Hepatitis C virus [9] = assay: Antiviral activity against Hepatitis C virus genotype 1b Con 1 infected in human HuH7 cells at 80 nM after 72 hrs by luciferase assay in presence of 3 nM simeprevir; assay type: functional, Hepacivirus hominis, Huh-7; procedure, shortened: as §1
Hepatitis C virus [10] = assay: Antiviral activity against Hepatitis C virus genotype 1b Con 1 infected in human HuH7 cells at 10 nM after 72 hrs by luciferase assay in presence of 30 nM sofobuvir; assay type: functional, Hepacivirus hominis, Huh-7
Procedure, shortened: (§3)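 Stable Con1 GT1b bicistronic luciferase replicon in Huh-7 cells, 8000 cells/well. Test compound and a marketed DAA or clemizole added alone or together at varied concentrations, 0.5% DMSO final. 72 h at 37°C, then luciferase read with Bright-Glo. Inhibition expressed as % of untreated control, with cytotoxicity run in parallel. CI and DRI derived by the Chou–Talalay median-effect method.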

Hepatitis C virus [11] = assay: Antiviral activity against Hepatitis C virus genotype 1b Con 1 infected in human HuH7 cells at 2.5 nM after 72 hrs by luciferase assay in presence of 240 nM sofobuvir; assay type: functional, Hepacivirus hominis, Huh-7; procedure, shortened: as §3
Hepatitis C virus [12] = assay: Antiviral activity against Hepatitis C virus genotype 1b Con 1 infected in human HuH7 cells at 160 nM after 72 hrs by luciferase assay in presence of 0.02 nM daclatasvir; assay type: functional, Hepacivirus hominis, Huh-7; procedure, shortened: as §3
Hepatitis C virus [13] = assay: Antiviral activity against Hepatitis C virus genotype 1b Con 1 infected in human HuH7 cells at 5 nM after 72 hrs by luciferase assay in presence of 12 nM simeprevir; assay type: functional, Hepacivirus hominis, Huh-7; procedure, shortened: as §1
Hepatitis C virus [14] = assay: Antiviral activity against Hepatitis C virus genotype 1b Con 1 infected in human HuH7 cells at 2.5 nM after 72 hrs by luciferase assay in presence of 60 nM sofobuvir; assay type: functional, Hepacivirus hominis, Huh-7; procedure, shortened: as §3
Hepatitis C virus [15] = assay: Antiviral activity against Hepatitis C virus genotype 1b Con 1 infected in human HuH7 cells at 40 nM after 72 hrs by luciferase assay in presence of 5 uM clemizole; assay type: functional, Hepacivirus hominis, Huh-7; procedure, shortened: as §1
Hepatitis C virus [16] = assay: Antiviral activity against Hepatitis C virus genotype 1b Con 1 infected in human HuH7 cells at 80 nM after 72 hrs by luciferase assay in presence of 0.16 nM daclatasvir; assay type: functional, Hepacivirus hominis, Huh-7; procedure, shortened: as §1
Hepatitis C virus [17] = assay: Antiviral activity against Hepatitis C virus genotype 1b Con 1 infected in human HuH7 cells at 20 nM after 72 hrs by luciferase assay in presence of 3 nM simeprevir; assay type: functional, Hepacivirus hominis, Huh-7; procedure, shortened: as §1
Hepatitis C virus [18] = assay: Antiviral activity against Hepatitis C virus genotype 1b Con 1 infected in human HuH7 cells at 80 nM after 72 hrs by luciferase assay in presence of 180 nM sofobuvir; assay type: functional, Hepacivirus hominis, Huh-7; procedure, shortened: as §1
Hepatitis C virus [19] = assay: Antiviral activity against Hepatitis C virus genotype 1b Con 1 infected in human HuH7 cells at 2.5 nM after 72 hrs by luciferase assay in presence of 7.5 uM clemizole; assay type: functional, Hepacivirus hominis, Huh-7; procedure, shortened: as §3
Hepatitis C virus [20] = assay: Antiviral activity against Hepatitis C virus genotype 1b Con 1 infected in human HuH7 cells at 10 nM after 72 hrs by luciferase assay in presence of 12.5 uM clemizole; assay type: functional, Hepacivirus hominis, Huh-7; procedure, shortened: as §3
Hepatitis C virus [21] = assay: Antiviral activity against Hepatitis C virus genotype 1b Con 1 infected in human HuH7 cells at 20 nM after 72 hrs by luciferase assay in presence of 6 nM simeprevir; assay type: functional, Hepacivirus hominis, Huh-7; procedure, shortened: as §1
Hepatitis C virus [22] = assay: Antiviral activity against Hepatitis C virus genotype 1b Con 1 infected in human HuH7 cells at 160 nM after 72 hrs by luciferase assay in presence of 60 nM sofobuvir; assay type: functional, Hepacivirus hominis, Huh-7; procedure, shortened: as §3
Hepatitis C virus [23] = assay: Antiviral activity against Hepatitis C virus genotype 1b Con 1 infected in human HuH7 cells at 80 nM after 72 hrs by luciferase assay in presence of 30 nM sofobuvir; assay type: functional, Hepacivirus hominis, Huh-7; procedure, shortened: as §1
Hepatitis C virus [24] = assay: Antiviral activity against Hepatitis C virus genotype 1b Con 1 infected in human HuH7 cells at 20 nM after 72 hrs by luciferase assay in presence of 0.16 nM daclatasvir; assay type: functional, Hepacivirus hominis, Huh-7; procedure, shortened: as §3
Hepatitis C virus [25] = assay: Antiviral activity against Hepatitis C virus genotype 1b Con 1 infected in human HuH7 cells at 20 nM after 72 hrs by luciferase assay in presence of 20 uM clemizole; assay type: functional, Hepacivirus hominis, Huh-7; procedure, shortened: as §1
Hepatitis C virus [26] = assay: Antiviral activity against Hepatitis C virus genotype 1b Con 1 infected in human HuH7 cells at 2.5 nM after 72 hrs by luciferase assay in presence of 3 nM simeprevir; assay type: functional, Hepacivirus hominis, Huh-7; procedure, shortened: as §3
Hepatitis C virus [27] = assay: Antiviral activity against Hepatitis C virus genotype 1b Con 1 infected in human HuH7 cells at 2.5 nM after 72 hrs by luciferase assay in presence of 17.5 uM clemizole; assay type: functional, Hepacivirus hominis, Huh-7; procedure, shortened: as §3
Hepatitis C virus [28] = assay: Antiviral activity against Hepatitis C virus genotype 1b Con 1 infected in human HuH7 cells at 2.5 nM after 72 hrs by luciferase assay in presence of 20 uM clemizole; assay type: functional, Hepacivirus hominis, Huh-7; procedure, shortened: as §3
Hepatitis C virus [29] = assay: Antiviral activity against Hepatitis C virus genotype 1b Con 1 infected in human HuH7 cells at 20 nM after 72 hrs by luciferase assay in presence of 0.02 nM daclatasvir; assay type: functional, Hepacivirus hominis, Huh-7; procedure, shortened: as §3
Hepatitis C virus [30] = assay: Antiviral activity against Hepatitis C virus genotype 1b Con 1 infected in human HuH7 cells at 5 nM after 72 hrs by luciferase assay in presence of 17.5 uM clemizole; assay type: functional, Hepacivirus hominis, Huh-7; procedure, shortened: as §1

O=C(c1nc2scc(C3CC3)n2c1Cl)N1CCN(C2CCCC2)C(=O)C1
CI (Hepatitis C virus [1]): 0.37 | EC50 (Hepatitis C virus [2]): 1.1 µM | CI (Hepatitis C virus [3]): 0.79 | CI (Hepatitis C virus [4]): 0.78 | CI (Hepatitis C virus [5]): 0.89 | EC50 (Hepatitis C virus [6]): 27.2 µM | CI (Hepatitis C virus [7]): 0.56 | CI (Hepatitis C virus [8]): 1.18 | CI (Hepatitis C virus [9]): 0.62 | CI (Hepatitis C virus [10]): 0.69 | CI (Hepatitis C virus [11]): 0.83 | CI (Hepatitis C virus [12]): 0.5 | CI (Hepatitis C virus [13]): 0.75 | CI (Hepatitis C virus [14]): 1.04 | CI (Hepatitis C virus [15]): 1.03 | CI (Hepatitis C virus [16]): 0.73 | CI (Hepatitis C virus [17]): 0.94 | CI (Hepatitis C virus [18]): 0.43 | CI (Hepatitis C virus [19]): 0.72 | CI (Hepatitis C virus [20]): 0.81 | CI (Hepatitis C virus [21]): 0.48 | CI (Hepatitis C virus [22]): 0.58 | CI (Hepatitis C virus [23]): 0.91 | CI (Hepatitis C virus [24]): 0.69 | CI (Hepatitis C virus [25]): 1.03 | CI (Hepatitis C virus [26]): 1.26 | CI (Hepatitis C virus [27]): 1.36 | CI (Hepatitis C virus [28]): 1.45 | CI (Hepatitis C virus [29]): 0.98 | CI (Hepatitis C virus [30]): 1.26
